We go through 24 compounds from ChEMBL document CHEMBL5143753, “Pyrimido[5,4-d]pyrimidine-Based Compounds as a Novel Class of Antitrypanosomal and Antileishmanial Agents” (ACS Med Chem Lett, 2022).

The test system of data set [1] is Trypanosoma brucei brucei. The experiment in a line: Antitrypanosomal activity against Trypanosoma brucei brucei Lister 427 bloodstream forms incubated for 72 hrs by resazurin based assay. It counts as functional, organism-based. To be noted: for IC50: Lister 427, 72 h; for IC90: Lister 427, time 72 hrs. The procedure, abridged: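 T. brucei was screened first at 10 μM, with pentamidine as the reference and internal control. IC50 was determined when growth inhibition was above 50%, reported with a 95% confidence interval for the mean curve of the independent assays.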
In general terms: The colour change of resazurin is a common sign of viable cells or microbes.

Data set [2] can be described thus: Selectivity index, ratio of CC50 for human THP1 cells to IC50 for antitrypanosomal activity against Trypanosoma brucei brucei Lister 427 bloodstream forms. To be noted: read-out: Ratio CC50/IC50. It counts as toxicity. The procedure, abridged:
(§1)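 Selectivity index was calculated as THP1 CC50 divided by parasite IC50.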

Data set [3] is described as follows: Cytotoxicity in human THP-1 cells assessed as reduction in cell viability incubated for 48 hrs hrs by MTT assay. It counts as toxicity, cell-based. On the technique in general: Formazan colour is commonly taken as a measure of viable cells.
The test system of another data set is Leishmania infantum. Description: Antileishmanial activity against luciferase-expressing Leishmania infantum (MHOM/MA/67/ITMAP-263) axenic amastigotes incubated for 72 hrs by resazurin based assay relative to control. It counts as functional, organism-based. Conditions: MHOM/MA/67/ITMAP-263, 72 h, in the assay text read “promastigotes” for “axenic amastigotes”.

Data set [4] can be described thus: Selectivity index, ratio of CC50 for human THP1 cells to IC50 for Antileishmanial activity against luciferase-expressing Leishmania infantum (MHOM/MA/67/ITMAP-263) axenic amastigotes incubated for 72 hrs by resazurin based assay relative to control. It counts as toxicity. Conditions: in the assay text read “promastigotes” for “axenic amastigotes”, read-out: Ratio CC50/IC50. The procedure, abridged: as §1

With `OCCCOc1ccc(Nc2ncnc3c(N/N=C/c4cc(O)c(O)c(O)c4)ncnc23)cc1`, in data set [1], it took 6.95 µM to reach half-maximal inhibition (IC50) and the 90% effect level (IC90) was put at 20.5 µM. Moreover, the selectivity ratio in data set [2] was > 14. In addition, the CC50 (usually the concentration that lowers cell viability or growth by half) at 48 h in data set [3] is > 100 µM.

As for `COc1cc(/C=N/Nc2ncnc3c(Nc4cccc(OCCCO)c4)ncnc23)cc(OC)c1OC`, in data set [1], inhibition was half-maximal at 6.12 µM (IC50) and the 90% effect level (IC90) was put at 17.6 µM. Further, in data set [2], the selectivity ratio came to 8. Further, the CC50 at 48 h in data set [3] came out at 50 µM.

Regarding `CCCCCCCCCCCCCCCCOP(=O)([O-])OCC[N+](C)(C)C` [MILTEFOSINE], 2.21 µM corresponded to half-maximal inhibition in the data set on Leishmania infantum (IC50). Further, in data set [4], the selectivity ratio at 72 h is 1.3. Besides, the CC50 at 48 h in data set [3] amounted to 30.9 µM.

Take `COc1cc(/C=N/Nc2ncnc3c(Nc4cccc(OCCCO)c4)ncnc23)ccc1O`: in data set [1], the midpoint of inhibition, the IC50, lay at 13.4 µM and the 90% effect level (IC90) was put at 44.9 µM. In data set [2], the selectivity ratio was found to be 1. For the same compound, the CC50 at 48 h in data set [3] came to 25 µM.

`NNc1ncnc2c(Nc3cccc(OCCCO)c3)ncnc12`: in data set [1], the IC50 (commonly the concentration that gives 50% inhibition) is 9.89 µM and the 90% effect concentration (IC90) (usually the concentration needed for an effect of 90%) was determined as 24.1 µM. Also, the selectivity ratio in data set [2] is > 10. For the same compound, the CC50 at 48 h in data set [3] was > 100 µM.

In data set [1], `OCCCOc1cccc(Nc2ncnc3c(N/N=C/c4ccc(O)cc4)ncnc23)c1` yielded an IC50 of 6.18 µM and a concentration for an effect of 90% (IC90) of 21.2 µM. The selectivity ratio in data set [2] is 8. Moreover, the CC50 at 48 h in data set [3] was 50 µM.

In the case of `COc1cc(/C=N/Nc2ncnc3c(Nc4ccc(OCCCO)cc4)ncnc23)cc(OC)c1O`, in data set [1], the IC50 was found to be 12.4 µM and the IC90 turned out to be 255 µM. For the same compound, the selectivity ratio in data set [2] is 4. For the same compound, the CC50 at 48 h in data set [3] was determined as 50 µM.

Regarding `COc1ccc(/C=N/Nc2ncnc3c(Nc4ccc(OCCCO)cc4)ncnc23)cc1OC`, in data set [1], the IC50 turned out to be 8.59 µM and the IC90 was found to be 25.5 µM. The selectivity ratio in data set [2] was found to be 6. Besides, in data set [3], the CC50 at 48 h came out at 50 µM.

On to `OCCCOc1cccc(Nc2ncnc3c(N/N=C/c4ccc(O)c(O)c4)ncnc23)c1`, for which, in data set [1], half-maximal inhibition (IC50) required 2.29 µM and the IC90 was 5.67 µM. In addition, the selectivity ratio in data set [2] stood at 4. Besides, the CC50 at 48 h in data set [3] stood at 25 µM.

In data set [1], `COc1cc(/C=N/Nc2ncnc3c(Nc4cccc(OCCCO)c4)ncnc23)cc(OC)c1O` yielded an IC50 of 6.06 µM and an IC90 of 18.1 µM. Moreover, the selectivity ratio in data set [2] is 4. Also, the CC50 at 48 h in data set [3] came out at 50 µM.

In data set [1], `COc1ccc(/C=N/Nc2ncnc3c(Nc4cccc(OCCCO)c4)ncnc23)cc1OC` displayed an IC50 of 2.72 µM and an IC90 of 8.17 µM. The selectivity ratio in data set [2] was > 37. Further, the CC50 at 48 h in data set [3] was > 100 µM.

In data set [1], `COc1ccc(/C=N/Nc2ncnc3c(Nc4ccc(OCCCO)cc4)ncnc23)cc1O` displayed an IC50 of 2.6 µM and an IC90 of 8.73 µM. In addition, the selectivity ratio in data set [2] stood at 19. Also, in data set [3], the CC50 at 48 h worked out at 50 µM.

In data set [1], `COc1cc(/C=N/Nc2ncnc3c(Nc4cccc(OCc5ccncc5)c4)ncnc23)cc(OC)c1O` returned an IC50 of 3.41 µM and an IC90 of 37.2 µM. Further, the selectivity ratio in data set [2] is > 29. For the same compound, the CC50 at 48 h in data set [3] was > 100 µM.

On to `OCCCOc1ccc(Nc2ncnc3c(N/N=C/c4ccc(O)c(O)c4)ncnc23)cc1`, for which, in data set [1], the IC50 stood at 1.9 µM and the 90% effect level (IC90) was put at 2.07 µM. Moreover, the selectivity ratio in data set [2] was 5. In addition, the CC50 at 48 h in data set [3] was determined as 25 µM.

For `NNc1ncnc2c(Nc3ccc(OCCCO)cc3)ncnc12`, in data set [1], the IC50 was determined as 3.03 µM and the IC90 came to 35.8 µM. Further, the selectivity ratio in data set [2] was > 33. In addition, the CC50 at 48 h in data set [3] is > 100 µM.

As to `COc1cc(/C=N/Nc2ncnc3c(Nc4ccc(OCCCO)cc4)ncnc23)cc(OC)c1OC`, in data set [1], the half-maximal inhibitory concentration (IC50) was determined as 3.32 µM and it took 37.7 µM to reach the 90% level (IC90). Further, the selectivity ratio in data set [2] was > 30. Moreover, the CC50 at 48 h in data set [3] is > 100 µM.

In data set [1], `N=C(N)c1ccc(OCCCCCOc2ccc(C(=N)N)cc2)cc1` [PENTAMIDINE] gave an IC50 of 0.00405 µM. The selectivity ratio in data set [2] was determined as 12800. In addition, in data set [3], the CC50 at 48 h is 51.8 µM.

In data set [1], `NNc1ncnc2c(Nc3cccc(OCc4ccncc4)c3)ncnc12` returned a concentration for half-maximal inhibition (IC50) of 0.94 µM and an IC90 of 1.24 µM. Besides, the selectivity ratio in data set [2] is > 107. In the data set on Leishmania infantum, the IC50 stood at 3.13 µM. For the same compound, the selectivity ratio at 72 h in data set [4] is > 32. Besides, the CC50 at 48 h in data set [3] is > 100 µM.

As to `Oc1ccc(/C=N/Nc2ncnc3c(Nc4cccc(OCc5ccncc5)c4)ncnc23)cc1O`, in data set [1], the IC50 was determined as 1.73 µM and the IC90 came to 1.75 µM. In addition, the selectivity ratio in data set [2] was > 58. Further, in data set [3], the CC50 at 48 h was > 100 µM.

In data set [1], `Oc1cc(/C=N/Nc2ncnc3c(Nc4cccc(OCc5ccncc5)c4)ncnc23)cc(O)c1O` yielded an IC50 of 3.88 µM and an IC90 of 8.36 µM. In addition, the selectivity ratio in data set [2] is > 26. The CC50 at 48 h in data set [3] was > 100 µM.

For the compound `COc1cc(/C=N/Nc2ncnc3c(Nc4ccc(OCCCO)cc4)ncnc23)ccc1O`, in data set [1], it took 3.76 µM to reach half-maximal inhibition (IC50) and the IC90 was found to be 9.22 µM. In addition, the selectivity ratio in data set [2] came out at 14. The CC50 at 48 h in data set [3] is 50 µM.

As for `OCCCOc1cccc(Nc2ncnc3c(N/N=C/c4cc(O)c(O)c(O)c4)ncnc23)c1`, in data set [1], the IC50 worked out at 3.26 µM and it took 14.5 µM to reach the 90% level (IC90). The selectivity ratio in data set [2] was determined as 15. In addition, the half-maximal cytotoxic concentration (CC50) at 48 h in data set [3] amounted to 50 µM.

In data set [1], `OCCCOc1ccc(Nc2ncnc3c(N/N=C/c4ccc(O)cc4)ncnc23)cc1` came in with an IC50 of 12.9 µM and an IC90 of 88.3 µM. The selectivity ratio in data set [2] came out at 3. For the same compound, in data set [3], the CC50 at 48 h was 50 µM.

As for `COc1ccc(/C=N/Nc2ncnc3c(Nc4cccc(OCCCO)c4)ncnc23)cc1O`, in data set [1], the IC50 stood at 6.57 µM and the IC90 is 18.7 µM. Besides, in data set [2], the selectivity ratio is 8. The CC50 at 48 h in data set [3] is 50 µM.
